ChEMBL document CHEMBL3864121, “Development of ebsulfur analogues as potent antibacterials against methicillin-resistant Staphylococcus aureus” (Bioorg Med Chem, 2016)
Calls of active or inactive are those of the source. The rule behind the calls is not given here.

Columns and labels:
[1] = tested on: Staphylococcus aureus; assay: Bacteriostatic activity against methicillin-resistant Staphylococcus aureus S22 at 4 times MIC measured after 24 hrs by time kill analysis; format: functional
[2] = tested on: Staphylococcus aureus; assay: Antibacterial activity against methicillin-resistant Staphylococcus aureus S22 using 1 10^6CFU/ml measured after overnight incubation by broth double-dilution method; format: functional
[3] = tested on: Staphylococcus aureus; assay: Antibiofilm activity against methicillin-sensitive Staphylococcus aureus ATCC 6538 assessed as reduction of biofilm at […] ug/ml measured after 24 hrs by crystal violet staining based method relative to control; format: functional; set-up: scale not given: the % may be the effect or the level left
[4] = tested on: Staphylococcus aureus; assay: Bacteriostatic activity against methicillin-resistant Staphylococcus aureus S22 at MIC measured up to 3 to 6 hrs by time kill analysis; format: functional
[5] = Cytotoxicity against mouse RBCs assessed as hemolysis up to […] measured after 1 hr; format: toxicity, Erythrocyte; details: mouse red blood cells, read-out: Activity
[6] = tested on: Staphylococcus epidermidis RP62A; assay: Inhibition of thioredoxin reductase in Staphylococcus epidermidis ATCC 35984 assessed as induction of ROS production at 1 to 4 times MIC measured after 1 hr by DCFH-DA staining-based fluorescence microscopic analysis
In short: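 Untreated cells served as the negative control and 1 mM H2O2 as the positive control. Cells were stained with DCFH-DA (40 µg/mL) and ROS were visualized by fluorescence microscopy.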

[7] = organism: Mus musculus; assay: Cytotoxicity against mouse RBCs assessed as hemolysis at 0.24 to 31.2 ug/ml measured after 1 hr; format: toxicity; details: erythrocyte
In short: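 Murine red blood cells were exposed to compounds at various concentrations, with amikacin as a control. Percent hemolysis was scored against untreated cells (0%) and 1% Triton X (100%).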

[8] = tested on: Staphylococcus aureus; assay: Bacteriostatic activity against methicillin-resistant Staphylococcus aureus S22 at 0.5 times MIC measured up to 3 to 6 hrs by time kill analysis; format: functional

For O=c1c2ccccc2sn1-c1ccccc1, the Activity [1] was “Active”, the Activity [2] was “Active” and the Activity [3] was 40%. For the same molecule, the Activity [4] was “Active”, the hemolysis at 1 h [5] was ≤ 20% and the Activity [6] was “Active”. The Activity [7] was “Non-Toxic” and the Activity [8] was “Active”.
